Experiments:
[1] = system: Human immunodeficiency virus 1; assay: Antiviral activity against HIV1 3B infected in human MT4 cells assessed as inhibition of virus-induced cytopathogenicity after 4 days by MTT assay; assay type: functional, organism-based; settings: Human immunodeficiency virus 1, 3B, MT4, 96 h
How it was run: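 MT-4 cells (1×10^4 per well) were infected with HIV-1 IIIB at 100 CCID50, m.o.i. 0.01, together with serial compound dilutions. Viability was read by MTT after 4 days at 37 °C. EC50 was taken by linear regression versus untreated controls. Mean of three determinations.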

[2] = Antiviral activity against Vaccinia virus Lister Elstree infected in african green monkey Vero 76 cells assessed as reduction of virus-induced plaque formation after 3 days using crystal violet staining; assay type: functional, cell-based; settings: 72 h
[3] = system: Reovirus sp.; assay: Antiviral activity against Reovirus type-1 3651 infected in hamster BHK21 cells assessed as inhibition of virus-induced cytopathogenicity after 3 to 4 days by MTT assay; assay type: functional, organism-based; settings: Reovirus sp., 3651, BHK-21
How it was run: (§1)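 Host cells were seeded in 96-well plates at 3×10^4 cells/well (MDBK) or 5×10^4 cells/well (BHK-21) and grown to confluent monolayers overnight. They were infected at m.o.i. 0.01 in maintenance MEM with 0.5% inactivated FBS. Serial compound dilutions were added after 1 h. Viability was read by MTT after 3–4 days at 37 °C. EC50 was taken by linear regression against untreated controls. Mean of three determinations.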

[4] = system: Vesicular stomatitis Indiana virus; assay: Antiviral activity against clinical isolate Vesicular stomatitis Indiana virus infected in african green monkey Vero 76 cells assessed as reduction of virus-induced plaque formation after 2 days using crystal violet staining; assay type: functional, organism-based; settings: 48 h
[5] = system: Yellow fever virus; assay: Antiviral activity against Yellow fever virus 17D Stamaril Pasteur J07B01 infected in hamster BHK21 cells assessed as inhibition of virus-induced cytopathogenicity after 3 to 4 days by MTT assay; assay type: functional, cell-based; settings: Stamaril Pasteur J07B01, BHK-21; how it was run: as §1
[6] = system: Poliovirus 1; assay: Antiviral activity against Human poliovirus 1 strain Sabin Chat infected in african green monkey Vero 76 cells assessed as virus-induced reduction of plaque formation after 2 days using crystal violet staining; assay type: functional, cell-based; settings: Enterovirus C, 48 h
[7] = Cytotoxicity against BHK21 cells after 48 to 96 hrs by MTT assay; assay type: cell-based, Mesocricetus auratus, BHK-21; settings: hamster
How it was run: (§2)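 MDBK seeded at 6×10^5 and BHK at 1×10^6 cells/mL in MEM-Earle's with L-glutamine, 1 mM pyruvate, kanamycin, plus 10% horse serum (MDBK) or 10% FBS (BHK). Cells were grown at 37 °C, 5% CO2 with serial compound dilutions (DMSO stocks diluted in medium). Viability by MTT after 48–96 h. CC50 was taken by linear regression versus untreated controls; three independent determinations.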

[8] = Cytotoxicity against human MT4 cells after 96 hrs by MTT assay; assay type: cell-based
How it was run: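 Exponentially growing MT-4 cells seeded at 1×10^5 cells/mL in RPMI-1640 with 10% FBS, penicillin and streptomycin. Incubated with serial compound dilutions at 37 °C, 5% CO2 for 96 h; viability by MTT. CC50 by linear regression relative to untreated controls; mean of three independent determinations.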

[9] = Antiviral activity against Bovine viral diarrhea virus 1-NADL infected in MDBK cells assessed as inhibition of virus-induced cytopathogenicity after 3 to 4 days by MTT assay; assay type: functional, cell-based; settings: Bovine viral diarrhea virus isolates and strains; how it was run: as §1
[10] = system: Human alphaherpesvirus 1; assay: Antiviral activity against Human herpesvirus 1 strain KOS infected in african green monkey Vero 76 cells assessed as reduction of virus-induced plaque formation after 3 days using crystal violet staining; assay type: functional, organism-based; settings: Human alphaherpesvirus 1, KOS, 72 h
[11] = system: Human orthopneumovirus; assay: Antiviral activity against Human respiratory syncytial virus A2 infected in african green monkey Vero 76 cells assessed as reduction of virus-induced plaque formation after 5 days using crystal violet staining; assay type: functional, organism-based; settings: 120 h
[12] = Cytotoxicity against african green monkey Vero 76 cells after 48 to 96 hrs by crystal violet staining; assay type: cell-based; settings: chlorocebus sabaeus
How it was run: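 Vero-76 cells were seeded at 4×10^5 cells/mL in D-MEM with L-glutamine, kanamycin and 10% FBS, then exposed to serial compound dilutions at 37 °C, 5% CO2 for 48–96 h. Viability was read by crystal violet staining. 50% cytotoxic concentration by linear regression relative to untreated controls; mean of three independent determinations.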

[13] = Cytotoxicity against MDBK cells after 48 to 96 hrs by MTT assay; assay type: cell-based, Bos taurus; settings: cattle; how it was run: as §2
[14] = system: Coxsackievirus B5; assay: Antiviral activity against Human coxsackievirus B5 Ohio-1 infected in african green monkey Vero 76 cells assessed as reduction of virus-induced plaque formation after 3 days using crystal violet staining; assay type: functional, organism-based; settings: Enterovirus B, Ohio-1, Vero, 72 h

Structure (SMILES) | EC50 [1] | EC50 [2] | EC50 [3] | EC50 [4] | EC50 [5] | EC50 [6] | CC50 [7] | CC50 at 96 h [8] | EC50 [9] | EC50 [10] | EC50 [11] | CC50 [12] | CC50 [13] | EC50 [14]
O=c1[nH]c2c(Cl)c3ncccc3cc2nc1-c1ccccc1 | > 61 µM | 39 µM | 100 µM | 100 µM | > 100 µM | > 100 µM | > 100 µM | 61 µM | 5 µM | > 100 µM | > 100 µM | > 100 µM | > 100 µM | > 100 µM
O=[N+]([O-])c1c2cccnc2c(Cl)c2[nH]n[n+]([O-])c12 | > 100 µM | > 100 µM |  | > 100 µM | > 100 µM | > 100 µM | > 100 µM | > 100 µM | > 100 µM |  | > 100 µM | > 100 µM | > 100 µM | > 100 µM
c1cnc2cc3[nH]cnc3cc2c1 | > 100 µM | > 100 µM | > 100 µM | > 100 µM | > 100 µM | > 100 µM | > 100 µM | > 100 µM | > 100 µM | > 100 µM |  | > 100 µM | > 100 µM | > 100 µM
Clc1ccc(-c2nc3cc4cccnc4cc3[nH]2)cc1 | > 100 µM | > 100 µM | > 100 µM | > 100 µM | > 100 µM | > 100 µM | > 100 µM | 100 µM | 18 µM | > 100 µM | > 100 µM | > 100 µM | > 100 µM | 43 µM
O=C1Nc2ccc(Cl)cc2[C@@](C#CC2CC2)(C(F)(F)F)O1 [EFAVIRENZ] |  |  |  |  |  |  |  | 40 µM |  |  |  |  |  | 
[O-][n+]1n[nH]c2c(Cl)c3ncccc3cc21 | > 100 µM | > 100 µM |  | > 100 µM | > 100 µM | > 100 µM | > 100 µM | > 100 µM | > 100 µM | > 100 µM | > 100 µM | > 100 µM | > 100 µM | 86 µM
Clc1c2ncccc2cc2nc(CBr)c(CBr)nc12 | > 16 µM | > 100 µM | > 100 µM | > 100 µM | > 100 µM | > 100 µM | > 100 µM | 16 µM | > 20 µM | > 100 µM | > 100 µM | > 100 µM | 20 µM | > 100 µM
COc1ccccc1-c1nc2cc3cccnc3cc2[nH]1 | > 14 µM | > 75 µM | > 32 µM | > 75 µM | > 32 µM | > 75 µM | 32 µM | 14 µM | ≥ 11 µM | > 75 µM | > 75 µM | 75 µM | 11 µM | 47 µM
O=c1[nH]c2cc3c(O)ccnc3c(Cl)c2nc1-c1ccccc1 | > 100 µM | > 100 µM | > 100 µM | > 100 µM | > 100 µM | > 100 µM | > 100 µM | > 100 µM | 100 µM | ≥ 100 µM | > 100 µM | ≥ 100 µM | > 100 µM | > 100 µM
[O-][n+]1n[nH]c2c(Cl)c3nccc(O)c3cc21 | > 100 µM | > 100 µM | > 100 µM | > 100 µM | > 100 µM | > 100 µM | > 100 µM | > 100 µM | > 100 µM |  | > 100 µM | > 100 µM | > 100 µM | > 100 µM
Oc1ccnc2c(Cl)c3[nH]c(-c4ccccc4)nc3cc12 | > 100 µM | > 100 µM | > 75 µM | > 100 µM | > 75 µM | > 100 µM | 75 µM | > 100 µM | > 100 µM | > 100 µM | > 100 µM | > 100 µM | > 100 µM | > 100 µM
Clc1c2ncccc2cc2nc(-c3ccccc3)[nH]c12 | > 29 µM | > 100 µM | 10 µM | > 100 µM | > 35 µM | 53 µM | 35 µM | 29 µM | 4 µM | > 100 µM | > 100 µM | > 100 µM | 65 µM | 36 µM
O=[N+]([O-])c1c2cccnc2c(Cl)c2[nH]nnc12 | > 100 µM | > 100 µM | > 100 µM | > 100 µM | > 100 µM | > 100 µM | > 100 µM | > 100 µM | 23 µM | > 100 µM | > 100 µM | > 100 µM | > 100 µM | > 100 µM
O=[N+]([O-])c1ccc(-c2nc3cc4cccnc4cc3[nH]2)cc1 | > 100 µM | > 95 µM | 67 µM | > 95 µM | > 100 µM | > 95 µM | > 100 µM | > 100 µM | 20 µM |  | > 95 µM | 95 µM | 90 µM | 35 µM
O=[N+]([O-])c1ccc(-c2nc3cc4cccnc4cc3[nH]2)c2ccccc12 | > 6 µM | > 100 µM | 50 µM | > 100 µM | > 100 µM | > 100 µM | > 100 µM | 6 µM | > 18 µM |  | > 100 µM | > 100 µM | 18 µM | > 100 µM
C#C[C@@]1(O)[C@H](O)[C@@H](CO)O[C@H]1n1ccc(N)nc1=O [2'-ETHYNYL-D-CYTIDINE] |  |  |  |  |  |  |  |  |  |  |  | > 100 µM |  | 27 µM
c1cnc2cc3nccnc3cc2c1 | > 100 µM | > 100 µM |  | > 100 µM | > 100 µM | > 100 µM | > 100 µM | > 100 µM | > 100 µM | > 100 µM |  | > 100 µM | > 100 µM | > 100 µM
COc1c(C)c2c(c(O)c1C/C=C(\C)CCC(=O)O)C(=O)OC2 [MYCOPHENOLIC ACID] |  | 1.5 µM |  |  |  |  |  |  |  |  |  | ≥ 12.5 µM |  | 
CC(=O)n1nnc2c(Cl)c3ncccc3cc21 | > 46 µM | > 100 µM |  | > 100 µM | > 72 µM | > 100 µM | 72 µM | 46 µM | > 30 µM | > 100 µM | > 100 µM | > 100 µM | 30 µM | > 100 µM
C[C@@]1(O)[C@H](O)[C@@H](CO)O[C@H]1n1ccc(N)nc1=O |  |  | 16 µM |  |  |  | > 100 µM |  |  |  |  |  |  | 
Nc1nc2c(ncn2COCCO)c(=O)[nH]1 [ACYCLOVIR] |  |  |  |  |  |  |  |  |  |  |  | > 100 µM |  | 
O=c1cnn([C@@H]2O[C@H](CO)[C@@H](O)[C@H]2O)c(=O)[nH]1 [6-AZAURIDINE] |  |  |  |  |  |  |  |  |  |  | 1.2 µM | ≥ 12.5 µM |  | 
Clc1c2ncccc2cc2nc[nH]c12 | > 100 µM | > 100 µM | > 100 µM | > 100 µM | > 100 µM | > 100 µM | > 100 µM | > 100 µM | > 100 µM | > 100 µM |  | > 100 µM | > 100 µM | > 100 µM
C[C@@]1(O)[C@H](O)[C@@H](CO)O[C@H]1n1cnc2c(=O)[nH]c(N)nc21 [2'-B-METHYL-GUANOSINE] |  |  |  |  | 1.9 µM |  | > 10 µM |  | 1.1 µM |  |  |  | > 10 µM | 

Source: ChEMBL document CHEMBL1938334, “Quinoline tricyclic derivatives. Design, synthesis and evaluation of the antiviral activity of three new classes of RNA-dependent RNA polymerase inhibitors” (Bioorg Med Chem, 2011)
